The record followed here is ChEMBL document CHEMBL5346889, “Discovery of 4-oxo-N-phenyl-1,4-dihydroquinoline-3-carboxamide derivatives as novel anti-inflammatory agents for the treatment of acute lung injury and sepsis” (Eur J Med Chem, 2023).

Data set [1] concerns Mus musculus. Put plainly: Antiinflammatory activity in LPS-induced C57/BL6 mouse acute lung injury model assessed as decrease in TNF-alpha expression level at 20 mg/kg via oral gavage preincubated for 30 mins followed by LPS stimulation for 6 hrs by RT-qPCR method. Type of data set: functional, organism-based. To be noted: time 6.5 hrs. A digest of the protocol:
(§1)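 Male C57BL/6 mice, six weeks old, n = 8 per group. Dosed 20 mg/kg orally 30 min before intratracheal LPS 5 mg/kg; dexamethasone 20 mg/kg as comparator. Lung tissue collected 6 h after LPS. RNA extracted with TRIzol; IL-6 and TNF-α transcripts by RT-qPCR, normalized to β-actin; n = 5 mice per group, mean ± SEM.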

A short description of data set [2]: AUC (0 to t) in rat at 1 mg/kg, iv. The following applies: in vivo. It is filed as ADME, organism-based. Also noted: dose 1 mg/kg, route iv. An outline of the steps:
(§2)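 Rats dosed intravenously at 1 mg/kg or orally at 10 mg/kg; plasma pharmacokinetic parameters AUC(0-t), Tmax, T1/2, Cmax and oral bioavailability F derived from the two routes.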

Data set [3] relates to Mus musculus. Put plainly: Antiinflammatory activity in LPS-induced C57/BL6 mouse acute lung injury model assessed as decrease in IL-6 expression level at 20 mg/kg via oral gavage preincubated for 30 mins followed by LPS stimulation for 6 hrs by RT-qPCR method. Type of data set: functional, organism-based. To be noted: time 6.5 hrs. An outline of the steps:
as §1
(In general: Quantitative PCR measures a nucleic acid by following its amplification.)

The subject of data set [4] is Mus musculus. Put plainly: Protection against LPS-induced sepsis in C57/BL6 mouse model assessed as reduction in spleen enlargement at 20 mg/kg, po preincubated with compound followed by LPS stimulation for 1 hr. Type of data set: functional, organism-based. A digest of the protocol:
(§3)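 Mice given 20 mg/kg orally, then intraperitoneal LPS 20 mg/kg 1 h later; n = 12 per group. Kidney, liver, heart and spleen weighed; spleen sections H&E-stained for histology.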

Data set [5] relates to Mus musculus. Put plainly: Protection against LPS-induced C57/BL6 mouse acute lung injury model assessed as improvement in alveolar wall thickening at 20 mg/kg via oral gavage preincubated for 30 mins followed by LPS stimulation for 6 hrs. To be noted: time 6.5 hrs. Type of data set: functional, organism-based. An outline of the steps:
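Mice dosed 20 mg/kg by gavage (dexamethasone 20 mg/kg comparator), intratracheal LPS 5 mg/kg 30 min later, killed at 6 h. Right upper lobe fixed in paraformaldehyde, H&E; lung wet/dry ratio; BALF protein, total cells and neutrophils counted; n = 5 mice per group, mean ± SEM.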

The nature of data set [6]: Half life in rat at 1 mg/kg, iv. It is filed as ADME, organism-based. To be noted: in vivo. An outline of the steps: as §2
A short description of data set [7]: Cmax in rat at 10 mg/kg, po. It is filed as ADME, organism-based. More on the design: dose 10 mg/kg, route po. The following applies: in vivo. A digest of the protocol: as §2
Data set [8] deals with THP-1. Put plainly: Antiinflammatory activity in LPS-induced human THP-1 cells assessed as inhibition of LPS-induced TNF-alpha transcription preincubated for 0.5 hrs followed by LPS stimulation for 6 hrs by RT-qPCR method. It is filed as functional, cell-based. To be noted: dose 5-10 µM, time 6.5 hrs. An outline of the steps:
(§4)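 J774A.1 or THP-1 cells pretreated 0.5 h at 10 or 5 μM, then LPS 0.5 μg/mL for 6 h. TRIzol RNA; IL-6, TNF-α and IL-1β transcripts by RT-qPCR, normalized to β-actin and control; 3 independent experiments, mean ± SEM.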

Data set [9] has as its system THP-1. Put plainly: Antiinflammatory activity in LPS-induced human THP-1 cells assessed as inhibition of LPS-induced IL-1 beta transcription preincubated for 0.5 hrs followed by LPS stimulation for 6 hrs by RT-qPCR method. It is filed as functional, cell-based. The following applies: dose 5-10 µM, time 6.5 hrs. A digest of the protocol:
as §4

Data set [10] deals with J774.A1. Put plainly: Antiinflammatory activity in LPS-induced mouse J774.A1 cells assessed as inhibition of LPS-induced IL-6 release preincubated for 30 mins followed by LPS stimulation for 24 hrs by ELISA method. It is filed as functional, cell-based. A digest of the protocol:
(§5)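 Dose-response in J774A.1 cells: 30 min pretreatment at 10, 5, 2.5 or 1.25 μM, then LPS 0.5 μg/mL for 24 h. IL-6 and TNF-α by ELISA, normalized to lysate protein; IC50 from the dose-response; 3 independent experiments, mean ± SEM.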
(In general: An ELISA detects its analyte on a solid surface through an enzyme-linked reagent.)

Data set [11] has as its system Mus musculus. Put plainly: Antiinflammatory activity in LPS-induced C57/BL6 mouse acute lung injury model assessed as reduction in macrophage infiltration at 20 mg/kg via oral gavage preincubated for 30 mins followed by LPS stimulation for 6 hrs by immunohistochemical staining based analysis. Type of data set: functional, organism-based. To be noted: time 6.5 hrs. A digest of the protocol:
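Same ALI model: 20 mg/kg oral, intratracheal LPS 5 mg/kg 30 min later, lungs at 6 h. Paraffin sections given citrate (pH 6.5) antigen retrieval, 3% H2O2 and 5% BSA block, anti-F4/80 12 h at 4 °C, HRP secondary, DAB and hematoxylin; F4/80 positivity quantified; n = 5 per group.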

The subject of data set [12] is J774.A1. Put plainly: Antiinflammatory activity in LPS-induced mouse J774.A1 cells assessed as inhibition of LPS-induced TNF-alpha transcription preincubated for 0.5 hrs followed by LPS stimulation for 6 hrs by RT-qPCR method. It is filed as functional, cell-based. To be noted: dose 5-10 µM, time 6.5 hrs. A digest of the protocol:
as §4

Data set [13] concerns J774.A1. Put plainly: Inhibition of NF-kappaB pathway in LPS-induced mouse J774.A1 cells assessed as inhibition of IkappaB-alpha degradation preincubated with compound for 2 hrs followed by LPS-stimulation and measured after 30 mins by Western blot analysis. Type of data set: cell-based. To be noted: dose 5-10 µM, time 2.5 hrs. A digest of the protocol:
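J774A.1 cells preincubated with 10 or 5 μM or DMSO for 2 h, then LPS 0.5 μg/mL for 30 min. RIPA lysates run on 12.5% SDS-PAGE, transferred to PVDF, blocked with 5% milk; probed for IκB-α and p-p65, with GAPDH and p65 as loading controls; ECL detection; densitometry.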
On the technique in general: In western blotting, separated proteins are transferred to a membrane and probed.

The nature of data set [14]: Cmax in rat at 1 mg/kg, iv. Also noted: dose 1 mg/kg, route iv. It is filed as ADME, organism-based. To be noted: in vivo. An outline of the steps:
as §2

For data set [15], the system named is J774.A1. Put plainly: Antiinflammatory activity in LPS-induced mouse J774.A1 cells assessed as inhibition of LPS-induced IL-6 transcription preincubated for 0.5 hrs followed by LPS stimulation for 6 hrs by RT-qPCR method. It is filed as functional, cell-based. To be noted: dose 5-10 µM, time 6.5 hrs. A digest of the protocol:
as §4

The subject of data set [16] is J774.A1. Put plainly: Antiinflammatory activity in LPS-induced mouse J774.A1 cells assessed as inhibition of LPS-induced IL-6 release at 10 uM preincubated for 30 mins followed by LPS stimulation for 24 hrs by ELISA method. Type of data set: functional. The following applies: time 24.5 hrs. An outline of the steps: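 J774A.1 macrophages pretreated 30 min at 10 μM, then challenged with LPS 0.5 μg/mL for 24 h at 37 °C, 5% CO2. Medium IL-6 and TNF-α measured by ELISA, normalized to total lysate protein.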

The subject of data set [17] is J774.A1. Put plainly: Inhibition of NF-kappaB pathway in LPS-induced mouse J774.A1 cells assessed as reduction in p65 nuclear translocation preincubated with compound for 2 hrs followed by LPS-stimulation and measured after 30 mins by Western blot analysis. Type of data set: cell-based. The following applies: time 2.5 hrs.
Data set [18] deals with Mus musculus. Put plainly: Protection against LPS-induced sepsis in C57/BL6 mouse model assessed as reduction of lymph node hyperplasia at 20 mg/kg, po preincubated with compound followed by LPS stimulation for 1 hr by H and E staining based analysis. Type of data set: functional, organism-based. A digest of the protocol:
as §3

The nature of data set [19]: Tmax in rat at 10 mg/kg, po. It is filed as ADME, organism-based. To be noted: in vivo. A digest of the protocol: as §2
The test system of data set [20] is LX-2. Put plainly: Antiinflammatory activity in LPS-induced human LX2 cells assessed as inhibition of LPS-induced IL-6 release preincubated for 30 mins followed by LPS stimulation for 24 hrs by ELISA method. Type of data set: functional, cell-based. A digest of the protocol:
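THP-1 or LX-2 cells in DMEM with 10% FBS, 37 °C, 5% CO2. Pretreated 30 min at 10, 5, 2.5 or 1.25 μM, then LPS 0.5 μg/mL for 24 h. IL-6 and TNF-α in medium measured by ELISA, normalized to lysate total protein; mean ± SEM of 3 independent experiments.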

Data set [21] has as its system J774.A1. Put plainly: Antiinflammatory activity in LPS-induced mouse J774.A1 cells assessed as inhibition of LPS-induced TNF-alpha release preincubated for 30 mins followed by LPS stimulation for 24 hrs by ELISA method. It is filed as functional, cell-based. An outline of the steps: as §5

SMILES strings stand for the structures. Activity calls are given as the source filed them. The rule behind the calls is not given here.

Take `COc1cc2nccc(Oc3ccc(NC(=O)c4cn(-c5ccccc5)c5ccccc5c4=O)cc3)c2cc1OC`: the outcome in data set [1], in data set [3], in [4], in [5], in data set [11] and in [18] was Active. Also, the AUC(0-t) (in general, exposure summed from dosing to a finite time, without extrapolation to infinity) in [2] was 6320 ng·h/mL. Further, the half-life (usually how long it takes for the measured level to halve) in data set [6] was 8.9 h. The Cmax (in general, the maximum level reached in the sampled fluid or tissue) was determined as 1680 ng/mL in data set [7] and 1360 ng/mL in data set [14]. In addition, the inhibition (as a rule, how much of the control response was suppressed) was “Dose-Dependent Effect” in data set [8]; “Dose-Dependent Effect” in data set [9]; “Dose-Dependent Effect” in data set [10] (dose 1.25-10 µM, time 24.5 hrs); “Dose-Dependent Effect” in data set [12]; “Dose-Dependent Effect” in [13]; “Dose-Dependent Effect” in [15]. For the same compound, in data set [21] (dose 1.25-10 µM, time 24.5 hrs), the inhibition result was “Dose-Dependent Effect”. Also, the values for the IC50 in data set [10], in [20] and in data set [21] were 1.33 µM, 2.62 µM and 2.4 µM, respectively. Moreover, in data set [16], the inhibition at 10 µM worked out at 75%. The inhibition result in [17] is “Active”. For the same compound, the Tmax – broadly, the time at which the peak concentration occurs – in data set [19] was 5 h.
